The values below come from ChEMBL document CHEMBL2177011, “Discovery, synthesis, and biological evaluation of orally active pyrrolidone derivatives as novel inhibitors of p53-MDM2 protein-protein interaction” (J Med Chem, 2012).

The test system of data set [1] is NCI-H1299. In words: Antiproliferative activity against p53 deficient human NCI-H1299 cells after 72 hrs by MTT assay. The format is functional, cell-based. The following applies: NCI-H1299, 72 h. The essentials:
(§1)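 Cells seeded at 5−6 × 10⁴ per well and cultured 24 h, then exposed in triplicate wells to a range of compound concentrations for 72 h, with 0.1% DMSO as control. MTT (5 mg/mL solution) was added for 4 h at 37 °C, formazan dissolved in DMSO, absorbance read at 570 nm. Drug-free wells served as blanks; IC50 calculated.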
A general note: Formazan colour is commonly taken as a measure of viable cells.

Data set [2] relates to SAOS-2. In words: Antiproliferative activity against p53 deficient human Saos2 cells after 72 hrs by MTT assay. It is filed as functional, cell-based. Particulars: SAOS-2, 72 h; call rule not given here. The essentials:
as §1

Data set [3] concerns the target Tumour suppressor p53/oncoprotein Mdm2 (Homo sapiens, UniProt Q00987). As to the kind of experiment: (§2) Inhibition of p53-MDM2 interaction after 1 hr by fluorescence polarization assay. It is filed as protein assay. (Fluorescence polarisation rises when a labelled molecule tumbles more slowly, as on binding a larger partner.)
Data set [4] has as its system A549. As to the kind of experiment: Antiproliferative activity against human A549 cells expressing wild type p53 after 72 hrs by MTT assay. The format is functional, cell-based. In outline: as §1
The target of data set [5] is Tumour suppressor protein p53/Mdm4 (Homo sapiens, UniProt O15151). As to the kind of experiment: (§3) Inhibition of p53-MDMX interaction after 1 hr by fluorescence polarization assay. The format is protein assay.
The subject of data set [6] is U2OS. In words: Antiproliferative activity against human U2OS cells expressing wild type p53 after 72 hrs by MTT assay. The format is functional, cell-based. In outline:
as §1

Data set [7] addresses Tumour suppressor protein p53/Mdm4 (Homo sapiens, UniProt P04637+O15151). The description is as §3. It is filed as protein assay.
For data set [8], the system named is A549. In words: Induction of apoptosis in human A549 cells expressing wild type p53 at 10 uM after 48 hrs using annexin V-FITC staining by flow cytometry assay. The format is functional. In outline: (§4)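 A549 cells (5 × 10⁵ cells/mL) were seeded in six-well plates and treated at 5−20 μM for 48 h. Cells were harvested by trypsinization, washed twice in cold PBS and resuspended in binding buffer. They were stained with annexin V-FITC for 15 min at room temperature, then with PI for 15 min in the dark, and analyzed by flow cytometry; n = 3.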

Data set [9] concerns A549. As to the kind of experiment: Antitumor activity against human A549 cells expressing wild type p53 xenografted in nude BALB/C mouse assessed as inhibition of tumor growth at 200 mg/kg, po qd for 14 days. The format is functional. The following applies: A549, 336 h, read-out: TGI. In outline:
(§5)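 Male BALB/C nude mice (18−20 g) had A549 cells implanted subcutaneously in the right axilla. Dosing started on day 13, when tumors reached 100−300 mm³. Mice were randomized (6 per treatment group, 10 controls) and dosed by gavage once daily for 14 days. Caliper tumor volume (TV = 1/2 × a × b²) was taken every 4 days; relative tumor volume was used. Mice were sacrificed on day 29 or 33.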
A general note: Xenograft models place foreign cells or tissue in a host animal.

The subject of data set [10] is A549. In words: Induction of apoptosis in human A549 cells expressing wild type p53 at 20 uM after 48 hrs using annexin V-FITC staining by flow cytometry assay. It is filed as functional. In outline:
as §4

Data set [11] concerns A549. In words: Induction of apoptosis in human A549 cells expressing wild type p53 after 48 hrs using annexin V-FITC staining by flow cytometry assay. It is filed as functional, cell-based. The essentials: as §4
Data set [12] concerns Mus musculus. In words: Toxicity in human A549 cells expressing wild type p53 xenografted nude BALB/C mouse assessed as reduction of body weight at 300 mg/kg, po qd for 14 days. It is filed as organism-based. Particulars: in vivo, 336 h. The arrangement: dose 300 mg/kg, route oral. In outline:
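Subcutaneous A549 xenografts (right axilla) in male BALB/C nude mice (18−20 g). From day 13 (tumors 100−300 mm³), the compound was given by gavage once daily for 14 days (6 animals per group; vehicle control group). Body weight was recorded every 4 days during treatment.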

In data set [13] the test system is A549. In words: Induction of apoptosis in human A549 cells expressing wild type p53 at 5 uM after 48 hrs using annexin V-FITC staining by flow cytometry assay. It is filed as functional. The essentials:
as §4

Data set [14] has as its system Mus musculus. As to the kind of experiment: Toxicity in nude BALB/C mouse assessed as mortality at 200 mg/kg, po qd for 14 days. Particulars: in vivo, 336 h. It is filed as organism-based. The arrangement: dose 200 mg/kg, route oral. The essentials: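 Male BALB/C nude mice (18−20 g) carried subcutaneous A549 implants in the right axilla. Dosing began once tumors reached 100−300 mm³, 13 days after implantation. Animals were randomized into groups of 6 per treatment and 10 controls, then given 200 mg/kg by gavage once daily for 14 consecutive days. Body weight was recorded every 4 days. Mice were sacrificed on day 29 or 33.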

The test system of data set [15] is A549. In words: Antitumor activity against human A549 cells expressing wild type p53 xenografted in nude BALB/C mouse assessed as inhibition of tumor growth at 300 mg/kg, po qd for 14 days. It is filed as functional. The following applies: A549, 336 h, read-out: TGI. The essentials:
as §5

Data set [16] concerns the target Tumour suppressor p53/oncoprotein Mdm2 (Homo sapiens, UniProt P04637+Q00987). The description is as §2. The format is protein assay.
Setting [17] is: Homo sapiens, A549, 72 h, read-out: IC50.
Where [18] appears, read: Homo sapiens, U2OS, 72 h, read-out: IC50.

The IC50 is the concentration that gives 50% inhibition. As usually defined, the Ki is the equilibrium dissociation constant of an inhibitor or competing ligand from its target. Higher therefore signals lower affinity.

Chain of Tumour suppressor protein p53/Mdm4 (Homo sapiens, UniProt O15151) (P04637 whole entry): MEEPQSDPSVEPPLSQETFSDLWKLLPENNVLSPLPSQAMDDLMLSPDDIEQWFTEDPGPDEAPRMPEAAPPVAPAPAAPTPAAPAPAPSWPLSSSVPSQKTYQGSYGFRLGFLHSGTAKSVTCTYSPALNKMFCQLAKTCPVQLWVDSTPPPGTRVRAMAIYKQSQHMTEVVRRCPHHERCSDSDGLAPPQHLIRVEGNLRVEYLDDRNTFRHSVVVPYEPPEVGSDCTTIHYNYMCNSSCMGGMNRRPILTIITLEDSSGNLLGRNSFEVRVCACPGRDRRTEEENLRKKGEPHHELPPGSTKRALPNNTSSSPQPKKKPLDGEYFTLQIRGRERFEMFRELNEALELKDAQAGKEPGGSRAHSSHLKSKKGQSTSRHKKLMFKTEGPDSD
Chain of Tumour suppressor protein p53/Mdm4 (Homo sapiens, UniProt O15151) (O15151 whole entry): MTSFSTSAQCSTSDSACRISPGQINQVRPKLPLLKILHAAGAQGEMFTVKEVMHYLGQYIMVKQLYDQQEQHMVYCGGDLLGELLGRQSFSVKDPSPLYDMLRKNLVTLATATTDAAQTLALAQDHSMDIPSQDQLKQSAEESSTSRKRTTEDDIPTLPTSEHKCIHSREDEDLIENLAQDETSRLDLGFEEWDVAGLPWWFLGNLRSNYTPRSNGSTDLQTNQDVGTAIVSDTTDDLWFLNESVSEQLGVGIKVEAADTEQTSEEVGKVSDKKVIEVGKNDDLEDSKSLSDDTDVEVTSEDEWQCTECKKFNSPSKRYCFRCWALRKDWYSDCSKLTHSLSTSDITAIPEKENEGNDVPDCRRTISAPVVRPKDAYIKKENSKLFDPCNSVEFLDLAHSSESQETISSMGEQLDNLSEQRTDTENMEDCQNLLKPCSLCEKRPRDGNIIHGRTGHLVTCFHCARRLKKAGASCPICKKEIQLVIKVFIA
Chain of Tumour suppressor p53/oncoprotein Mdm2 (Homo sapiens, UniProt P04637+Q00987) (P04637 whole entry): as the sequence (P04637 whole entry) above
Chain of Tumour suppressor p53/oncoprotein Mdm2 (Homo sapiens, UniProt P04637+Q00987) (Q00987 whole entry): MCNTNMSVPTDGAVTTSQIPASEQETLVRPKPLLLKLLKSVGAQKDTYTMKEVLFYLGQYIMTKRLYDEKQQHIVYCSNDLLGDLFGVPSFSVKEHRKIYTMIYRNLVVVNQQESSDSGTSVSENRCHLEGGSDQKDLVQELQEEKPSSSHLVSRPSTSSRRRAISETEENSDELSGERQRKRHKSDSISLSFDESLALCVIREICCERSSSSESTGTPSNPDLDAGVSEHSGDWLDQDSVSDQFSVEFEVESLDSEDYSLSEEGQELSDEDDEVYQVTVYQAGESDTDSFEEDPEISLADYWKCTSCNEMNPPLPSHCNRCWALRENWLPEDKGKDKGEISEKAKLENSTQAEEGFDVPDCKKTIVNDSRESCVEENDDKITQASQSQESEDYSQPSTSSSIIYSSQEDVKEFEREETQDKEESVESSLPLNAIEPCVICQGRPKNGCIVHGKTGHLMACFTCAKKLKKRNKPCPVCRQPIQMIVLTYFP
Chain of Tumour suppressor protein p53/Mdm4 (Homo sapiens, UniProt P04637+O15151) (P04637 whole entry): as the sequence (P04637 whole entry) above
Chain of Tumour suppressor protein p53/Mdm4 (Homo sapiens, UniProt P04637+O15151) (O15151 whole entry): as the sequence (O15151 whole entry) above
Chain of Tumour suppressor p53/oncoprotein Mdm2 (Homo sapiens, UniProt Q00987) (P04637 whole entry): as the sequence (P04637 whole entry) above
Chain of Tumour suppressor p53/oncoprotein Mdm2 (Homo sapiens, UniProt Q00987) (Q00987 whole entry): as the sequence (Q00987 whole entry) above

Regarding `O=C(C1=C(OC2CCCCC2)C(=O)N(CCCn2ccnc2)C1c1ccc(Br)cc1)c1ccccc1` (stereo not given), the IC50 in data set [1] worked out at 19.9 µM; in data set [2] it was 29.7 µM; in data set [4] (setting [17]), 31.2 µM; in data set [6] (setting [18]), 22.4 µM. Moreover, the Ki is 0.49 µM in [3] and 17.9 µM in [5].
For `CCCCCOC1=C(C(=O)c2ccccc2)C(c2ccc(Br)cc2)N(CCCn2ccnc2)C1=O` (stereo not given), the IC50 is 10.3 µM in data set [1], 9.99 µM in [2], 7.29 µM in data set [4] (setting [17]) and 9.14 µM in data set [6] (setting [18]). For the same compound, the Ki in data set [3] is 0.34 µM; in [7], “Not Active”.
Regarding `CCOC1=C(C(=O)c2ccccc2)C(c2ccc(Br)cc2)N(CCCn2ccnc2)C1=O` (stereo not given), the IC50 is 28.9 µM in data set [1], 31.7 µM in data set [2], 35.2 µM in data set [4] (setting [17]) and 21.9 µM in data set [6] (setting [18]). Besides, the Ki in data set [3] worked out at 0.69 µM; in data set [5] it was 38.9 µM.
Turning to `O=C(C1=C(O)C(=O)N(CCCn2ccnc2)C1c1ccc(Br)cc1)c1ccccc1` (stereo not given), the IC50 is 20 µM in data set [1], 31.6 µM in data set [2], 73.1 µM in data set [4] (setting [17]) and “Not Active” in data set [6] (u2os). The results for the Ki in data set [3] and in data set [7] were 0.29 µM and “Not Active”, respectively.
With `CCCOC1=C(C(=O)c2ccccc2)C(c2ccc(Br)cc2)N(CCCn2ccnc2)C1=O` (stereo not given), the Ki is 6.97 µM in data set [3] and 9.32 µM in [5].
Turning to `C[C@@H](NC1=C(C(=O)c2ccccc2)[C@@H](c2ccc(Br)cc2)N(CCCn2ccnc2)C1=O)c1ccccc1`, the Activity in [8] was 4.02%; in data set [10] it was 17.85%; in data set [11], “Dose-dependent effect”; in data set [12], “Non-toxic”; in [13], 0.63%; in [14] it was “Non-toxic”. In addition, the inhibition in vivo at 200 mg/kg in [9] worked out at 40%. Besides, the IC50 in data set [1] was determined as 14.4 µM; in data set [2] it was 27.4 µM; in data set [4] (setting [17]), 1.97 µM; in data set [6] (setting [18]) it was 28.1 µM. Moreover, the Ki entry in [7] was “Not Active”. For the same compound, in data set [15], the inhibition in vivo at 300 mg/kg came out at 52.5%.
For `CC(C)OC1=C(C(=O)c2ccccc2)C(c2ccc(Br)cc2)N(CCCn2ccnc2)C1=O` (stereo not given), the inhibition in vivo at 200 mg/kg in data set [9] worked out at 40%. For the same compound, the half-inhibitory concentration (IC50) in data set [1] was 18.9 µM; in data set [2], 23 µM; in [4] (setting [17]), 8.72 µM; in data set [6] (setting [18]), 24.8 µM. Also, the Activity result in [14] is given as “Non-toxic”.
Turning to `COCCOC1=C(C(=O)c2ccccc2)C(c2ccc(Br)cc2)N(CCCn2ccnc2)C1=O` (stereo not given), the values for the inhibition constant Ki in data set [3] and in [5] were 1.34 µM and 2.11 µM, respectively.
For `O=C(C1=C(O)C(=O)N(CCCn2ccnc2)C1c1ccc(Cl)nc1)c1ccccc1` (stereo not given), in data set [16], the Ki result is listed as “Not Active”.
`CCCCOC1=C(C(=O)c2ccccc2)C(c2ccc(Br)cc2)N(CCCn2ccnc2)C1=O` (stereo not given): the IC50 in data set [1] came to 17.1 µM; in [2], 11.6 µM; in [4] (setting [17]), 18.5 µM; in data set [6] (setting [18]) it was 32.4 µM. Moreover, the Ki in data set [3] is 0.47 µM; in data set [7], “Not Active”.
As for `NC1=C(C(=O)c2ccccc2)C(c2ccc(Br)cc2)N(CCCn2ccnc2)C1=O` (stereo not given), the IC50 is 168 µM in data set [1], 107 µM in [2], “Not Active” in [4] (a549) and 149 µM in data set [6] (setting [18]). The Ki in data set [3] was 0.048 µM; in data set [7] it was “Not Active”.
As to `COc1ccc(C2=N[C@@H](c3ccc(Cl)cc3)[C@@H](c3ccc(Cl)cc3)N2C(=O)N2CCNC(=O)C2)c(OC(C)C)c1` [NUTLIN-3], the Activity is 6.46% in data set [8], 15.49% in [10], “Dose-dependent effect” in data set [11] and 0.9% in data set [13]. Also, the IC50 turned out to be 31.6 µM in [2] and 14.3 µM in [6] (setting [18]).
In the case of `O=C(C1=C(O)C(=O)N(CCCn2ccnc2)C1c1cccs1)c1ccccc1` (stereo not given), in [16], the Ki entry is on record as “Not Active”.
In the case of `O=C(C1=C(OCc2ccccc2)C(=O)N(CCCn2ccnc2)C1c1ccc(Br)cc1)c1ccccc1` (stereo not given), the inhibition constant (Ki) was 2.07 µM in data set [3] and “Not Active” in data set [7].
Take `O=C(C1=C(O)C(=O)N(CCCn2ccnc2)C1c1ccccc1O)c1ccccc1` (stereo not given): the Ki result in data set [16] was “Not Active”.
